SUMO Mot1 rescue: blocks SUMOylation pathway, rescuing yeast Mot1-301 growth; S. cerevisiae Mot1-301 growth rescue, ATP luminescence, 38.5C; percent above DMSO median, 100 means doubled; growth rescue, % at 18.8 µM; 320,000 tested, 1% active; AID 2716;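 active = every valid replicate shows activation above 250% relative to neutral control wells; inactive = the rest, any valid replicate at or below 250%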;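 note: OY570 slx delta 5 strain wells were the positive control but not used for scaling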
rRNA inh HTS: inhibits bacterial ribosomal RNA function over humanized ribosomes. GFP signal change (wild-type ribosome), % (test concentration not listed). AID 720706. 350,000 tested, 1.6% active. E. coli WT GFP vs humanized-ribosome RFP mutants, fluorescence, 24 h; stronger effect = lower value; DMSO median 0, no signal -100;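 active = significant combined selectivity score with lowered wild-type GFP, culture density cut under 30%, mutant RFP and density less affected; inactive = any of these conditions unmet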
PglD inh: PglD (C. jejuni) enzyme inhibition. purified PglD enzyme, DTNB colorimetric CoA detection. inhibition, % at 12.5 µM. 360,000 tested, 0.098% active; in the data active = inhibition above about 16%, passing the limit was not always enough
Cneo AK release: Cryptococcus neoformans lysis via adenylate kinase release | C. neoformans lysis, adenylate kinase release luminescence, 4 h; normalised: neutral wells 0, clomiphene wells 100 | lysis activity, % at 15 µM | 360,000 tested, 0.2% active;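 active = mean lysis activity across replicates of at least 80%, whatever share of replicates individually reach that level; inactive = mean lysis activity below 80%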
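Material – Cryptococcus neoformans yeast cells · Quantity – 5 × 10^6 yeast cells/mL · Buffer or medium – YPD medium · Compound – single dose · Timing – 4 h static compound exposure, 37 °C, read 1 h post-reagent · Signal – adenylate kinase release luminescence · Read-out basis – lysis from increased AK signal · Benchmarks – Clomiphene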
CR mimetic SO: lowers age-related superoxide in aged yeast cells | S. cerevisiae aged cells, superoxide DHE fluorescence; stronger effect = lower value | superoxide response (% of plate mean), % at 10 µM | AID 2690 | 330,000 tested, 0.18% active;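 active = superoxide response under a set limit, about three screen SD below normal, cut at about 65% in these data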;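 note: yeast aged for seven days with compound at 30 °C before DHE staining; 100% = average MFI of all compound-treated wells on the plate with controls excluded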
* hit, by the source's call; nt = no result shown; ! = not confirmed by another sample. In the library only some 2.2% were active in any assay of this set; here they are far more common.

SMILES	SUMO Mot1 rescue	rRNA inh HTS	PglD inh	Cneo AK release	CR mimetic SO
COc1cc(C(=O)NCCN2C(=O)S/C(=C\c3cccs3)C2=O)cc(OC)c1OC	29	-1	1	-3	91
O=C(COc1ccc2c(c1)CCC2)NCc1ccc(Cl)cc1	33	-30*	5	0	105
Cc1ccc(CSc2ncnc3ccccc23)cc1	-14	-33*	7	-1	103
CCOC(=O)C1CCN(C2=NC(=O)/C(=C/c3ccc(OC)c(OC)c3)S2)CC1	15	-30*	-3	-1	103
O=C(NCCSCc1ccco1)Nc1cc(Cl)cc(Cl)c1	-2	-51*	-3	-5	85
O=C(O)CC/C(=C\c1ccc(N2CCCC2)c([N+](=O)[O-])c1)c1nc2ccccc2s1	-16	-40*	nt	nt	127
Cn1nc(C(=O)Nc2ccc(S(=O)(=O)N3CCCCC3)cc2)c2ccccc2c1=O	0	-21*	-4	0	107
CSc1ncnc2c1ncn2CCCNc1ccc(C)c(C)c1	nt	-26*	nt	nt	nt
C[C@@H]1CN([C@H](C)CO)C(=O)c2cc(NC(=O)Nc3cccc4ccccc34)ccc2O[C@H]1CN(C)C(=O)Nc1ccc(C(F)(F)F)cc1	nt	-2	4	103*	nt
COc1ccc(-n2cc(CNCc3cccnc3)c(-c3cccc(F)c3)n2)cc1	87	-39	-2	1	106
CCOC(=O)c1sc(NC(=O)CSC(=S)N2CCN(C)CC2)nc1C	19	-25*	-2	2	104
O=C(C[C@H]1C=C[C@@H](NS(=O)(=O)c2ccc(F)cc2)[C@H](CO)O1)NCc1ccccc1F	nt	-4	nt	nt	nt
CCCCN(Cc1cc2cc(OC)ccc2[nH]c1=O)S(=O)(=O)c1ccc(C)cc1	-6	-10	5	2	99
Cc1cc(O)cc(O)c1C(=O)Cc1cscn1	353*	nt	-1	0	87
CCOC(=O)c1ccc(CC(=O)c2ccc(O)c(O)c2O)o1	nt	-12	nt	nt	nt
C=CCNC(=S)Nc1sc2c(c1C(N)=O)CCCC2	11	-31*	-9	-1	81
O=C(N/C(=C\c1cccs1)C(=O)N1CCCCCC1)c1ccccc1	312*	8	0	-2	95
C[C@@H]1CCCCO[C@@H](CN(C)C(=O)Nc2cccc3ccccc23)[C@@H](C)CN([C@H](C)CO)C(=O)c2cc(NS(=O)(=O)c3ccccc3)ccc2O1	nt	4	1	95*	nt
O=C(O)c1cc([N+](=O)[O-])ccc1Nc1ccccc1	-10	-34*	-15	1	105
NC(=O)CSc1nc2cc([N+](=O)[O-])ccc2n1-c1cccc(C(F)(F)F)c1	-19	-22*	3	-6	83
CC(=O)Nc1ccc(NC(=O)C(C)OC(=O)C23CC4CC(CC(Cl)(C4)C2)C3)cc1 (stereo not given)	-20	-26*	-1	-1	104
CCOC(=O)C1CCN(CC(O)COC(CC)c2ccccc2)CC1 (stereo not given)	308*	8	-5	11	107
COc1ccc(NC(=O)Nc2ccc3c(c2)C(=O)N([C@@H](C)CO)C[C@@H](C)[C@H](CN(C)Cc2ccc4c(c2)OCO4)OCCCC[C@@H](C)O3)cc1	nt	4	0	-1	nt
O=C(COc1ccc(S(=O)(=O)N2CCOCC2)cc1Cl)NC1CCCCC1	338*	1	4	0	107
Cc1c(O)c(=O)n(-c2ccccc2)n1C	3	-16*	6	5	91
SMILES	SUMO Mot1 rescue	rRNA inh HTS	PglD inh	Cneo AK release	CR mimetic SO
CC(=O)NN1C(=O)c2ccc3c4c(ccc(c24)C1=O)C(=O)N(NC(C)=O)C3=O	4	-22*	3	0	124
COc1ccccc1C(=O)OCC(=O)Nc1cc(S(=O)(=O)N2CCOCC2)ccc1N1CCCC1	407*	nt	nt	nt	100
CCOC(=O)c1ccccc1NC(=O)COC(=O)CN1C(=O)NC2(CCCC2)C1=O	-24	-32*	1	-1	110
COc1ccc(CCNC(=O)[C@@H](NC(=O)N2CCn3c2nc2ccccc23)C(C)C)cc1OC	-4	-9	0	0	115
C[C@H]1CN([C@@H](C)CO)C(=O)Cc2cc(NC(=O)NC3CCCCC3)ccc2O[C@@H]1CN(C)Cc1ccccc1	nt	2	-4	9	nt
COC(=O)C[C@@H]1CC[C@@H]2[C@H](COc3ccc(NC(=O)NC(C)C)cc3C(=O)N2C)O1	nt	4	3	-2	nt
CCC(=O)N1CCc2cc(Br)cc(S(=O)(=O)N(C)c3ccc(OC)cc3OC)c21	196	-30*	-2	2	99
CNC[C@H]1Oc2ncc(C#CC3CCCC3)cc2C(=O)N([C@@H](C)CO)C[C@H]1C	nt	4	2	0	nt
CCOC(=O)c1cc2sccc2n1CCCN1C(=O)c2ccccc2C1=O	-14	-28*	-2	-4	109
COc1cccc(C2=NOC(C(=O)N3CCN(Cc4ccccc4)CC3)C2)c1OC (stereo not given)	-4	nt	5	0	89
S=c1[nH]nc(-c2ccccc2)n1/N=C/c1cccs1	9	-19*	4	14	113
Cc1ccc(S(=O)(=O)NN2C(=O)/C(=C\c3ccc(Cl)cc3)SC2=S)cc1	-9	4	-7	-2	100
C[C@@H]1CN([C@H](C)CO)C(=O)c2cccc(NS(=O)(=O)c3ccccc3)c2O[C@@H]1CN(C)S(=O)(=O)c1ccccc1	nt	0	0	-2	nt
Cc1noc(C)c1NC(=O)Nc1cccc2c1O[C@@H](CN(C)C(=O)Nc1ccc3c(c1)OCO3)[C@@H](C)CN([C@H](C)CO)C2=O	4	-28*!	-4	5	97
CCCC(=O)Nc1ccc2c(c1)C(=O)N(C)C[C@H](OC)[C@@H](C)CN(C(=O)c1ccccc1F)[C@@H](C)CO2	nt	2	2	-5	nt
Cc1cccc(-c2ccc([C@@H]3[C@@H](CO)N4CCCCN(C(=O)NC(C)C)C[C@@H]34)cc2)c1	nt	-49	11	2	nt
O=C(Cc1ccc(Cl)cc1)N1CCc2ccccc2C1	58	-28*	1	-5	82
Cn1cnnc1SCc1cccc(Br)c1	264*	nt	-1	-2	105
C[C@@H]1CN([C@H](C)CO)S(=O)(=O)c2ccc(C3=CCCCC3)cc2O[C@H]1CN(C)C(=O)C1CCOCC1	nt	3	-2	-7	nt
Oc1[nH]c(N=C2N=c3ccccc3=N2)c2ccccc12	293*	8	-1	-6	82
Cc1cc(C)n2c(SCC(=O)NC3CCCC(C)C3C)nnc2n1 (stereo not given)	71	6	nt	nt	109
C[C@@H]1CN([C@H](C)CO)C(=O)Cc2cc(NS(=O)(=O)c3cn(C)cn3)ccc2O[C@H]1CN(C)S(=O)(=O)c1cccs1	nt	3	-3	0	nt
N#Cc1ccc(NC(=O)Nc2ccc(Oc3ccc(NC(=O)Nc4ccc(C#N)cc4)cc3)cc2)cc1	4	-28*	4	-1	98
CC(C)(C)c1ccc(NC(=S)NCc2cccnc2)cc1	-5	-22*	0	3	85
Cc1ccccc1NC(=O)c1c(C)nn(-c2ccccc2)c1Cl	43	-1	2	2	89
CC(C)Nc1nnc(SCC(=O)Nc2ccc3c(c2)C(=O)c2ccccc2C3=O)s1	20	nt	3	1	151

Bioassay records: PubChem, several laboratories
